In ChEMBL document CHEMBL4732262, “Identification of two novel thiophene analogues as inducers of autophagy mediated cell death in breast cancer cells” (Bioorg Med Chem, 2021):
Calls of active or inactive are those of the source. The calls are words filed in the database; no cut-off is given here.

Assays:
MDA-MB-231 [1] = experiment: Induction of apoptosis in human MDA-MB-231 cells assessed as necrotic cells at 2.5 uM after 24 hrs by annexin V-FITC/Propidium iodide staining based flow cytometric analysis (reference value: 0.65%); assay type: functional
MDA-MB-231 [2] = experiment: Induction of apoptosis in human MDA-MB-231 cells assessed as early apoptotic cells at 2.5 uM after 24 hrs by annexin V-FITC/Propidium iodide staining based flow cytometric analysis (reference value: 1.54%); assay type: functional
MCF7 [3] = experiment: Induction of apoptosis in human MCF7 cells assessed as late apoptotic cells at 2.5 uM after 24 hrs by annexin V-FITC/Propidium iodide staining based flow cytometric analysis (reference value: 0.2%); assay type: functional
MCF7 (Homo sapiens) = experiment: Induction of apoptosis in human MCF7 cells assessed as increase in cell death at 2.5 uM after 24 hrs by EtBr/AO staining based fluorescence microscopic method
MDA-MB-231 [4] = experiment: Cytotoxicity against human MDA-MB-231 cells assessed as reduction in cell viability after 24 hrs by MTT assay; assay type: functional, cell-based; details: MDA-MB-231, 24 h
Summary of the method: (§1)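 Cells seeded ~5 × 10^3 per well in 96-well plates, exposed to 0–40 µM for 24 h. MTT added at 0.5 mg/ml for 3 h, formazan dissolved in DMSO, absorbance read at 540 nm. IC50 taken from plotted curves. Duplicate wells, two independent repeats. MCF7 grown in DMEM, MDA-MB-231 in RPMI, both with 10% FBS at 37 °C and 5% CO2.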

MCF7 [5] = experiment: Induction of apoptosis in human MCF7 cells assessed as necrotic cells at 2.5 uM after 24 hrs by annexin V-FITC/Propidium iodide staining based flow cytometric analysis (reference value: 1.22%); assay type: functional
MCF7 [6] = experiment: Induction of apoptosis in human MCF7 cells assessed as increase in cell death at 2.5 uM after 24 hrs by EtBr/AO staining based fluorescence microscopic method; assay type: functional
Summary of the method: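 ~5 × 10^4 MCF7 cells on coverslips given 2.5 µM for 24 h, then PBS-washed and stained with 1:1 ethidium bromide/acridine orange (0.4 mg/ml each). Viewed by fluorescence microscopy, excitation 480 nm with a 515–530 nm barrier filter. Apoptotic, necrotic and viable cells scored from 200 cells per sample.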

MCF7 [7] = experiment: Induction of apoptosis in human MCF7 cells assessed as early apoptotic cells at 2.5 uM after 24 hrs by annexin V-FITC/Propidium iodide staining based flow cytometric analysis (reference value: 3.94%); assay type: functional
MCF7 [8] = experiment: Induction of autophagy in human MCF7 cells assessed as LC3-2 to LC3-1 protein ratio at 2.5 uM after 24 hrs by Western blot analysis (reference value: 0.22 to 0.8); assay type: functional
MCF7 [9] = experiment: Cytotoxicity against human MCF7 cells assessed as reduction in cell viability after 24 hrs by MTT assay; assay type: functional, cell-based; details: MCF7, 24 h; summary of the method: as §1
MDA-MB-231 [10] = experiment: Induction of apoptosis in human MDA-MB-231 cells assessed as late apoptotic cells at 2.5 uM after 24 hrs by annexin V-FITC/Propidium iodide staining based flow cytometric analysis (reference value: 0.08%); assay type: functional
MCF7 [11] = experiment: Induction of autophagy in human MCF7 cells expressing GFP tagged LC3-2 assessed as increase in […] puncta formation at 2.5 uM after 24 hrs by confocal microscopic analysis; assay type: functional, cell-based
Summary of the method: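 MCF7 cells (~1 × 10^6) at 70% confluency on glass-bottom dishes were transiently transfected with GFP-LC3 (Lipofectamine 3000). 24 h later they received 2.5 µM compound or DMSO for another 24 h. Nuclei were stained with Hoechst 33342 and lysosomes with LysoTracker Red DND-99, then imaged by live-cell confocal microscopy. LC3 puncta were counted in at least 10 cells from 3 fields. Two independent experiments.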

MCF7 [12] = experiment: Induction of apoptotic in human MCF7 cells assessed as increase in Bim protein expression at 2.5 uM after 24 hrs by Western blot analysis; assay type: functional, cell-based
Summary of the method: (§2)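 MCF7 or MDA-MB-231 cells given 2.5 µM or DMSO for 24 h, then lysed in RIPA buffer. Immunoblots probed overnight at 4 °C, followed by infrared-labelled secondary antibody for 1 h at 37 °C. Bands imaged and quantified densitometrically, with GAPDH as loading control. Representative of two independent experiments.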

MCF7 [13] = experiment: Induction of autophagy in human MCF7 cells assessed as increase in Bcl2L11 mRNA expression at 2.5 uM after 24 hrs by RT-PCR analysis; assay type: functional, cell-based
Summary of the method: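 MCF7 cells given 2.5 µM or DMSO for 24 h. Total RNA extracted with TRIzol and reverse-transcribed, then SYBR Green qPCR across 34 autophagy-regulatory genes (95 °C 10 min; 40 cycles of 95 °C 15 s and 60 °C 1 min). Relative expression by 2^-ΔΔCt against housekeeping genes and DMSO control, shown as log2. Two independent experiments.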

MCF7 [14] = experiment: Induction of autophagy in human MCF7 cells assessed as increase in LC3-2 to LC3-1 protein ratio at 2.5 uM after 24 hrs by Western blot analysis; assay type: functional, cell-based
Summary of the method: (§3)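 MCF7 cells (~5 × 10^6) left untreated (DMSO control) or exposed to 2.5 µM compound for 24 h. Lysed in RIPA buffer, probed overnight at 4 °C, then given infrared-tagged secondary antibodies for 1 h at 37 °C and imaged by infrared scanning. LC3-II/I ratio and p62 taken by densitometry with GAPDH as loading control. Two independent experiments.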

MCF7 [15] = experiment: Induction of autophagy in human MCF7 cells assessed as increase in Beclin1 protein expression at 2.5 uM after 24 hrs by Western blot analysis; assay type: functional, cell-based; summary of the method: as §2
MCF7 [16] = experiment: Induction of autophagy in human MCF7 cells assessed as increase in p62 degradation at 2.5 uM after 24 hrs by Western blot analysis; assay type: functional, cell-based; summary of the method: as §3
MDA-MB-231 [17] = experiment: Cytotoxicity against human MDA-MB-231 cells assessed as reduction in cell viability at 100 uM after 24 hrs by MTT assay; assay type: functional, cell-based
MCF7 [18] = experiment: Cytotoxicity against human MCF7 cells assessed as reduction in cell viability at 100 uM after 24 hrs by MTT assay; assay type: functional, cell-based

Compound | Activity (MDA-MB-231 [1]) [%] | Activity (MDA-MB-231 [2]) [%] | Activity (MCF7 [3]) [%] | IC50 (MDA-MB-231 [4]) [µM] | Activity (MCF7 [5]) [%] | Activity (MCF7 [7]) [%] | Ratio (MCF7 [8]) | IC50 (MCF7 [9]) [µM] | Activity (MDA-MB-231 [10]) [%] | also measured
Cc1coc2c1C(=O)C(=O)c1c-2ccc2c1CCCC2(C)C [TANSHINONE IIA] | 2.11 | 9.23 | 0.31 | 7.7 | 5.27 | 2.9 | 1.46 | 7.79 | 0.34 | Activity (MCF7 (Homo sapiens)): Active; Activity (MCF7 [6]): Active
Cc1cc2c3c(ccc2s1)C(=O)C(=O)c1ccsc1-3 | – | – | – | 23.4 | – | – | – | 17.5 | – | –
COc1ccc2ccc3c(c2c1)-c1ccsc1C(=O)C3=O | 1.19 | 1.8 | 0.55 | 6 | 1.85 | 4.39 | 11.1 | 8.02 | 0.13 | Activity (MCF7 [11]): Active; Activity (MCF7 [12]): Active; Activity (MCF7 (Homo sapiens)): Active; Activity (MCF7 [13]): Active; Activity (MCF7 [14]): Active; Activity (MCF7 [6]): Active; Activity (MCF7 [15]): inactive; Activity (MCF7 [16]): Active
O=C1C(=O)c2occc2-c2c1ccc1ccccc21 | – | – | – | 17.4 | – | – | – | 15.8 | – | –
O=C1C(=O)c2c(ccc3ccccc23)-c2ccoc21 | – | – | – | 20.9 | – | – | – | 14.4 | – | –
O=C1C(=O)c2ccc3ccccc3c2-c2sccc21 | – | – | – | 15.6 | – | – | – | 12.8 | – | –
Cc1coc2c1C(=O)C(=O)c1c-2ccc2c(C)cccc12 [TANSHINONE I] | 3.56 | 1.44 | 0.91 | 7.96 | 3.63 | 14.3 | 0.61 | 7.93 | 0.18 | –
CCN(CC)CCCC(C)Nc1ccnc2cc(Cl)ccc12 (centres undefined) | – | – | – | – | – | – | – | – | – | Activity (MDA-MB-231 [17]): Active; Activity (MCF7 [18]): Active
Cc1cc2c3c(ccc2s1)C(=O)C(=O)c1sccc1-3 | – | – | – | 20.6 | – | – | – | 14.6 | – | –
